According to ChEMBL document CHEMBL4665843, “Automated Design of Macrocycles for Therapeutic Applications: From Small Molecules to Peptides and Proteins” (J Med Chem, 2020):

Key:
[1] = target: T1, Carboxypeptidase B2 (Homo sapiens, UniProt Q96IY4); experiment: Inhibition of TAFIalpha in human plasma incubated for 15 mins by chromogenic assay; format: cell-free
T1 sequence (Q96IY4 whole entry): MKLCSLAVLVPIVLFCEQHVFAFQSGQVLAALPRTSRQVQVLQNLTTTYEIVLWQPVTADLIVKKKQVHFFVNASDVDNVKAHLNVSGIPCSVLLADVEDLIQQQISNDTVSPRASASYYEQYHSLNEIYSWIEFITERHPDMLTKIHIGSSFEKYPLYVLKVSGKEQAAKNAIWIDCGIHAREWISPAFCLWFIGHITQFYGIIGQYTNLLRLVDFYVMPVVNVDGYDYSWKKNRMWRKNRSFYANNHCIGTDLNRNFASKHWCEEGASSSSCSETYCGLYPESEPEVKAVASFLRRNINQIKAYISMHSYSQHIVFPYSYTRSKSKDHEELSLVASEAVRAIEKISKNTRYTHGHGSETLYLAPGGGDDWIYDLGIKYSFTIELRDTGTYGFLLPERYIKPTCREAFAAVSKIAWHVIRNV
In short: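 Plasma TAFI activity kit: TAFIa (2.5 μg/mL) preincubated with compound (from 2.5 mM DMSO stock) in 20 mM HEPES, 150 mM NaCl, pH 7.4, 15 min at room temperature; reaction started with developer (1:2 prediluted) and followed at 420 nm for 15 min. IC50 from serial dilutions in duplicate; mean (SEM) of n = 2 within one experiment.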

[2] = target: Glucagon receptor (Homo sapiens, UniProt P47871); experiment: Agonist activity at human glucagon receptor expressed in HEK293 cells assessed as induction of cAMP accumulation incubated for 30 mins by HTRF assay; format: functional, cell-based
Glucagon receptor, sequence (P47871 whole entry): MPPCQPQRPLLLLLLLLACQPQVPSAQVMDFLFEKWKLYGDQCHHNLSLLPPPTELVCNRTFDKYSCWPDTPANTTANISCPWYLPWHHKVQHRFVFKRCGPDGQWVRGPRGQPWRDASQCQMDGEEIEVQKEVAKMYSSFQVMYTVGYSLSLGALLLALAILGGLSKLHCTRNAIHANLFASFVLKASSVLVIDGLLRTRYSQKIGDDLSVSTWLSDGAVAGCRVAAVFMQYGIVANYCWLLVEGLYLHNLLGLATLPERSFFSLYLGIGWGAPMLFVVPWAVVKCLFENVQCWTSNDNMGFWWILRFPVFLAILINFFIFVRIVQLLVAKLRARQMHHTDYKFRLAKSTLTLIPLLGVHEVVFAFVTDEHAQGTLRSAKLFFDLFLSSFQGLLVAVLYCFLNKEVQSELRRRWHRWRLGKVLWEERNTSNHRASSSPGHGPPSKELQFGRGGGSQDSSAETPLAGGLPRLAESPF

[3] = target: Glucagon-like peptide 1 receptor (Homo sapiens, UniProt P43220); experiment: Agonist activity at human GLP-1 receptor expressed in HEK293 cells assessed as induction of cAMP accumulation incubated for 30 mins by HTRF assay; format: functional, cell-based
Glucagon-like peptide 1 receptor, sequence (P43220 whole entry): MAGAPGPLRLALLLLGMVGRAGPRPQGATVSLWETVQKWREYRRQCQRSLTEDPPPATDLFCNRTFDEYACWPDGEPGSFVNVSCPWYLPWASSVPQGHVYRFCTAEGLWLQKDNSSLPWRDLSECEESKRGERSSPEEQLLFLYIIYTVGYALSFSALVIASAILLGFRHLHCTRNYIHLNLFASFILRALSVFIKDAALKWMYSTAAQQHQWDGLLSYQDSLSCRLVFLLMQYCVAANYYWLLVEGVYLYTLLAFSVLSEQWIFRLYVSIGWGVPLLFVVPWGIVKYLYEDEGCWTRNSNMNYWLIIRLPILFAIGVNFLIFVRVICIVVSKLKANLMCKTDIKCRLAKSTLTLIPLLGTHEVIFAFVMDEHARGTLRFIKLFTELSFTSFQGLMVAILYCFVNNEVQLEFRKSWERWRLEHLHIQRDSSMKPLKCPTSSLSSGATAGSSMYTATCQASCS
In short: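 HEK-293 cells stably expressing human receptor, grown in DMEM/10% FBS, frozen, thawed and washed in HBSS/20 mM HEPES/0.1% HSA; resuspended with 2 mM IBMX. 5000 cells/well incubated with peptide 30 min at room temperature; cAMP by HTRF kit, 1 h with reagents in lysis buffer, 665/620 nm fluorescence ratio.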

| SMILES | IC50 [1] [nM] | EC50 [2] [nM] | EC50 [3] [nM] |
| --- | --- | --- | --- |
| CC(C)[C@@H]1NC(=O)[C@H](NC(=O)N[C@@H](CCCCN)C(=O)O)CCCCNC(=O)c2csc1n2 | 10 | – | – |
| CC[C@H](C)[C@H](NC(=O)[C@H](Cc1ccccc1)NC(=O)[C@H](CC(=O)O)NC(=O)[C@H](CCC(N)=O)NC(=O)[C@H](C)NC(=O)[C@]1(C)CCC/C=C\CCC[C@](C)(NC(=O)[C@H](CCC(N)=O)NC(=O)[C@H](CCCCN)NC(=O)[C@H](CO)NC(=O)[C@H](CC(C)C)NC(=O)[C@H](CC(=O)O)NC(=O)[C@H](CO)NC(=O)[C@@H](NC(=O)[C@H](Cc2ccccc2)NC(=O)[C@@H](NC(=O)CNC(=O)[C@H](CCC(N)=O)NC(=O)[C@@H](CO)NC(=O)[C@@H](N)Cc2cnc[nH]2)[C@@H](C)O)[C@@H](C)O)C(=O)N[C@@H](CC(=O)O)C(=O)N[C@@H](CO)C(=O)N[C@@H](CCCNC(=N)N)C(=O)N1)C(=O)N[C@@H](CCC(=O)O)C(=O)N[C@@H](Cc1c[nH]c2ccccc12)C(=O)N[C@@H](CC(C)C)C(=O)N[C@@H](CCCCN)C(=O)N[C@@H](CC(N)=O)C(=O)NCC(=O)NCC(=O)N1CCC[C@H]1C(=O)N[C@@H](CO)C(=O)N[C@@H](CO)C(=O)NCC(=O)N[C@@H](C)C(=O)N1CCC[C@H]1C(=O)N1CCC[C@H]1C(=O)N1CCC[C@H]1C(=O)N[C@@H](CO)C(N)=O | – | 8.43 | 0.0012 |
| CC[C@H](C)[C@H](NC(=O)[C@H](Cc1ccccc1)NC(=O)[C@H](CC(=O)O)NC(=O)[C@@H]1CCC(=O)NCCCC[C@H](NC(=O)[C@H](CC(=O)O)NC(=O)[C@H](CCSC)NC(=O)[C@H](CCC(N)=O)NC(=O)[C@H](CCCCN)NC(=O)[C@H](CO)NC(=O)[C@H](CC(C)C)NC(=O)[C@H](CC(=O)O)NC(=O)[C@H](CO)NC(=O)[C@@H](NC(=O)[C@H](Cc2ccccc2)NC(=O)[C@@H](NC(=O)CNC(=O)[C@H](CCC(N)=O)NC(=O)[C@@H](CO)NC(=O)[C@@H](N)Cc2cnc[nH]2)[C@@H](C)O)[C@@H](C)O)C(=O)N[C@@H](CCCNC(=N)N)C(=O)N[C@@H](CCCNC(=N)N)C(=O)N[C@@H](C)C(=O)N1)C(=O)N[C@@H](CCC(=O)O)C(=O)N[C@@H](Cc1c[nH]c2ccccc12)C(=O)N[C@@H](CC(C)C)C(=O)N[C@@H](CCCCN)C(=O)N[C@@H](CC(N)=O)C(=O)NCC(=O)NCC(=O)N1CCC[C@H]1C(=O)N[C@@H](CO)C(=O)N[C@@H](CO)C(=O)NCC(=O)N[C@@H](C)C(=O)N1CCC[C@H]1C(=O)N1CCC[C@H]1C(=O)N1CCC[C@H]1C(=O)N[C@@H](CO)C(N)=O | – | 0.0078 | 0.0064 |

Now from value to compound, other results behind:

| IC50 [1] [nM] | SMILES | EC50 [2] [nM] | EC50 [3] [nM] |
| --- | --- | --- | --- |
| 42 | CC(C)[C@@H]1NC(=O)[C@H](NC(=O)N[C@@H](CCCCN)C(=O)O)CCCCNC(=O)c2coc1n2 | – | – |
| 52 | CC(C)[C@@H]1NC(=O)[C@H](NC(=O)N[C@@H](CCCCN)C(=O)O)Cc2ccc(cc2)NC(=O)c2coc1n2 | – | – |
